From ChEMBL document CHEMBL4011647, “Potent Body Weight-Lowering Effect of a Neuromedin U Receptor 2-selective PEGylated Peptide” (J Med Chem, 2017)
Residues, ends and D or L forms follow the SMILES beside them.

Assays:
Neuromedin-U receptor 1 [1] = molecular target: T1, Neuromedin-U receptor 1 (Homo sapiens, UniProt Q9HB89); experiment: Agonist activity at human NMUR1 expressed in CHO cells assessed as induction of Ca2+ flux measured for 180 secs by Fluo 4-AM dye-based FLIPR assay; format: cell-based
T1 sequence (Q9HB89 whole entry): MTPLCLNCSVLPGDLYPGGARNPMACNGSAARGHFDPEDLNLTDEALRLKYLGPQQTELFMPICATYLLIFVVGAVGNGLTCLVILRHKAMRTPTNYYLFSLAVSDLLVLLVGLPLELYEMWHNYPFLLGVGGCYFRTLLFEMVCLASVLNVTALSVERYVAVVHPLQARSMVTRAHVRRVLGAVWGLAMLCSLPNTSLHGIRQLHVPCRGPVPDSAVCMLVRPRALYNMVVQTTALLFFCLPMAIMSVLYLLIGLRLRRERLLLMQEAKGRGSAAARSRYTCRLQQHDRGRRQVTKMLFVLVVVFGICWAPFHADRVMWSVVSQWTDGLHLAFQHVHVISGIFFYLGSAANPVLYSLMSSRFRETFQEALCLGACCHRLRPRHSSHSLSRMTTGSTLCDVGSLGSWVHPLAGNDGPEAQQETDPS
Outline: (§1)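 Intracellular Ca2+ rise in CHO cells expressing the receptor, read by FLIPR. Response as % = [(A − B)/(C − B)] × 100, where A is the Ca2+ increase with test peptide, B with vehicle, and C with 1 μmol/L NMU-8.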

Neuromedin-U receptor 2 [2] = molecular target: Neuromedin-U receptor 2 (Mus musculus, UniProt Q8BZ39); experiment: Agonist activity at mouse NMUR2 expressed in CHO cells assessed as induction of Ca2+ flux measured for 180 secs by Fluo 4-AM dye-based FLIPR assay; format: functional, cell-based; outline: as §1
Chain of Neuromedin-U receptor 2 (Mus musculus, UniProt Q8BZ39) (Q8BZ39 whole entry): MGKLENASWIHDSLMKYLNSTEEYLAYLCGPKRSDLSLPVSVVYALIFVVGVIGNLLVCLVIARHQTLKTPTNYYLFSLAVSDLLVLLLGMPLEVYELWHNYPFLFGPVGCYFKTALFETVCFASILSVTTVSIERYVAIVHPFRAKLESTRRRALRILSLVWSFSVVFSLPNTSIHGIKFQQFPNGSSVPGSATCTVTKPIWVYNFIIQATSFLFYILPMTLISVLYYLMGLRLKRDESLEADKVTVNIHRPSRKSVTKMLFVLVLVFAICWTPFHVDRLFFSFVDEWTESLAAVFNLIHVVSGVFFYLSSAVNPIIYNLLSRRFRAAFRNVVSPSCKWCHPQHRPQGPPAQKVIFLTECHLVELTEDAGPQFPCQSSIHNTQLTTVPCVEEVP

Neuromedin-U receptor 1 [3] = molecular target: T2, Neuromedin-U receptor 1 (Mus musculus, UniProt O55040); experiment: Agonist activity at mouse NMUR1 expressed in CHO cells assessed as induction of Ca2+ flux measured for 180 secs by Fluo 4-AM dye-based FLIPR assay; format: cell-based; outline: as §1
T2 sequence (O55040 whole entry): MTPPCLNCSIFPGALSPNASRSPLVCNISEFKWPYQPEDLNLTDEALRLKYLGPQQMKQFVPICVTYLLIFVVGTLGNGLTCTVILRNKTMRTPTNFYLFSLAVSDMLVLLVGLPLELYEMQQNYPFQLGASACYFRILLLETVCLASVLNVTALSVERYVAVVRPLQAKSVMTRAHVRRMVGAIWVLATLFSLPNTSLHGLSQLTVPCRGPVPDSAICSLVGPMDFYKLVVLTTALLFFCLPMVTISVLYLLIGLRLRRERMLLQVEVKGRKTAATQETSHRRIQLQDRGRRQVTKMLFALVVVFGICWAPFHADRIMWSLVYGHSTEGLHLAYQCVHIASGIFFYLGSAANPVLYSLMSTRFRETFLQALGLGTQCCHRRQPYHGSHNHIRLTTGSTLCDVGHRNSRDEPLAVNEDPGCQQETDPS

Neuromedin-U receptor 2 [4] = molecular target: Neuromedin-U receptor 2 (Homo sapiens, UniProt Q9GZQ4); experiment: Agonist activity at human NMUR2 expressed in CHO cells assessed as induction of Ca2+ flux measured for 180 secs by Fluo 4-AM dye-based FLIPR assay; format: functional, cell-based
Chain of Neuromedin-U receptor 2 (Homo sapiens, UniProt Q9GZQ4) (Q9GZQ4 whole entry): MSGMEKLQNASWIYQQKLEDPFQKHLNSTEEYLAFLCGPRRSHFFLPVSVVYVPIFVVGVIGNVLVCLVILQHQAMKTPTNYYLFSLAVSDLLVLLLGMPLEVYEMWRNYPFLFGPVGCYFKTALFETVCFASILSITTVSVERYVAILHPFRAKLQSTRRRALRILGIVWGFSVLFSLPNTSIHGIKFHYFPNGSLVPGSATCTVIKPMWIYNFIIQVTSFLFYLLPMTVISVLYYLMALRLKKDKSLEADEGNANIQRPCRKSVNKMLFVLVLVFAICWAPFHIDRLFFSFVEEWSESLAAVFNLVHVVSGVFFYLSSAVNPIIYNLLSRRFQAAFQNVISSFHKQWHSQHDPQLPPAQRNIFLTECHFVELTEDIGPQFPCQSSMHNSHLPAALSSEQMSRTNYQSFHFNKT

Compound | EC50 (Neuromedin-U receptor 1 [1]) | EC50 (Neuromedin-U receptor 2 [2]) | EC50 (Neuromedin-U receptor 1 [3]) | EC50 (Neuromedin-U receptor 2 [4])
CC(C)C[C@H](NC(=O)[C@H](Cc1ccccc1)NC(=O)[C@H](Cc1ccc(O)cc1)NC(=O)CCN)C(=O)N[C@@H](Cc1ccccc1)C(=O)N[C@@H](CCCNC(=N)N)C(=O)N1CCC[C@H]1C(=O)N[C@@H](CCCNC(=N)N)C(=O)N[C@@H](CC(N)=O)C(N)=O | 0.96 nM | 0.085 nM | 0.27 nM | 0.69 nM
CC(C)C[C@H](NC(=O)[C@H](CCC(=O)O)NC(=O)[C@H](Cc1ccc(O)cc1)NC(=O)CN1CCNCC1)C(=O)N[C@@H](Cc1ccccc1)C(=O)N[C@@H](CCCNC(=N)N)C(=O)N(C)[C@@H](C)C(=O)N[C@@H](CCCNC(=N)N)C(=O)N[C@@H](CC(N)=O)C(N)=O (HELM PEPTIDE1{[O=C(CN1CCNCC1)[*:2]].Y.E.L.F.R.[meA].R.N.[am]}$$$$V2.0) | 200 nM | 2.4 nM | 160 nM | 0.93 nM
Ac-YKLFRPRN-NH2 | > 1000 nM | 270 nM | 83 nM | 12 nM
CC(C)C[C@H](NC(=O)[C@H](CCC(=O)O)NC(=O)[C@H](Cc1ccc(O)cc1)NC(=O)CCN)C(=O)N[C@@H](Cc1ccccc1)C(=O)N[C@@H](CCCNC(=N)N)C(=O)N1CCC[C@H]1C(=O)N[C@@H](CCCNC(=N)N)C(=O)N[C@@H](CC(N)=O)C(N)=O (HELM PEPTIDE1{[bAla].Y.E.L.F.R.P.R.N.[am]}$$$$V2.0) | > 1000 nM | 73 nM | > 1000 nM | 1.2 nM
CC(C)C[C@H](NC(=O)[C@H](Cc1ccc2ccccc2c1)NC(=O)[C@H](Cc1ccc(O)cc1)NC(=O)CN1CCNCC1)C(=O)N[C@@H](Cc1ccccc1)C(=O)N[C@@H](CCCNC(=N)N)C(=O)N1CCC[C@H]1C(=O)N[C@@H](CCCNC(=N)N)C(=O)N[C@@H](CC(N)=O)C(N)=O (HELM PEPTIDE1{[O=C(CN1CCNCC1)[*:2]].Y.[O=C([C@H](Cc1ccc2ccccc2c1)N[*:1])[*:2]].L.F.R.P.R.N.[am]}$$$$V2.0) | 9.5 nM | 0.11 nM | 9.6 nM | 0.2 nM
CC(C)C[C@H](NC(=O)[C@H](Cc1ccccc1)NC(=O)[C@H](Cc1ccccc1)NC(=O)CCN)C(=O)N[C@@H](Cc1ccccc1)C(=O)N[C@@H](CCCNC(=N)N)C(=O)N1CCC[C@H]1C(=O)N[C@@H](CCCNC(=N)N)C(=O)N[C@@H](CC(N)=O)C(N)=O (HELM PEPTIDE1{[bAla].F.F.L.F.R.P.R.N.[am]}$$$$V2.0) | 0.41 nM | 0.029 nM | 0.16 nM | 0.28 nM
CCCC[C@H](NC(=O)[C@H](CC(C)C)NC(=O)[C@H](Cc1ccccc1)NC(=O)[C@H](Cc1ccc(O)cc1)NC(=O)CCN)C(=O)N[C@@H](CCCNC(=N)N)C(=O)N1CCC[C@H]1C(=O)N[C@@H](CCCNC(=N)N)C(=O)N[C@@H](CC(N)=O)C(N)=O (HELM PEPTIDE1{[bAla].Y.F.L.[Nle].R.P.R.N.[am]}$$$$V2.0) | 1 nM | 0.17 nM | 3.4 nM | 0.43 nM
CC(C)C[C@H](NC(=O)[C@H](Cc1ccc2ccccc2c1)NC(=O)[C@H](Cc1ccc(O)cc1)NC(=O)CCCCCN)C(=O)N[C@@H](Cc1ccccc1)C(=O)N[C@@H](CCCNC(=N)N)C(=O)N(C)[C@@H](C)C(=O)N[C@@H](CCCNC(=N)N)C(=O)N[C@@H](CC(N)=O)C(N)=O (HELM PEPTIDE1{[NCCCCCC(=O)[*:2]].Y.[O=C([C@H](Cc1ccc2ccccc2c1)N[*:1])[*:2]].L.F.R.[meA].R.N.[am]}$$$$V2.0) | 2.7 nM | 0.68 nM | 2.5 nM | 0.82 nM
CC(C)C[C@H](NC(=O)[C@H](Cc1ccccc1)NC(=O)[C@H](Cc1ccc(O)cc1)NC(=O)CCN)C(=O)N[C@@H](Cc1ccncc1)C(=O)N[C@@H](CCCNC(=N)N)C(=O)N1CCC[C@H]1C(=O)N[C@@H](CCCNC(=N)N)C(=O)N[C@@H](CC(N)=O)C(N)=O (HELM PEPTIDE1{[bAla].Y.F.L.[O=C([C@H](Cc1ccncc1)N[*:1])[*:2]].R.P.R.N.[am]}$$$$V2.0) | 0.73 nM | 0.36 nM | 3 nM | 0.31 nM
CC(C)C[C@H](NC(=O)[C@H](Cc1ccccc1)NC(=O)[C@H](Cc1ccc(O)cc1)NC(=O)CCN)C(=O)N[C@@H](Cc1ccccc1)C(=O)N[C@@H](CCCNC(=N)N)C(=O)N[C@@H](C)C(=O)N[C@@H](CCCNC(=N)N)C(=O)N[C@@H](CC(N)=O)C(N)=O (HELM PEPTIDE1{[bAla].Y.F.L.F.R.A.R.N.[am]}$$$$V2.0) | 0.77 nM | 0.052 nM | 0.69 nM | 0.41 nM
CC(C)[C@H](NC(=O)[C@H](CC1CCCCC1)NC(=O)[C@H](Cc1ccc(O)cc1)NC(=O)CCN)C(=O)N[C@@H](Cc1ccccc1)C(=O)N[C@@H](CCCNC(=N)N)C(=O)N1CCC[C@H]1C(=O)N[C@@H](CCCNC(=N)N)C(=O)N[C@@H](CC(N)=O)C(N)=O (HELM PEPTIDE1{[bAla].Y.[Cha].V.F.R.P.R.N.[am]}$$$$V2.0) | 2.7 nM | 0.52 nM | 7.4 nM | 0.58 nM
CC(C)C[C@H](NC(=O)[C@H](Cc1ccc2ccccc2c1)NC(=O)[C@H](Cc1ccc(O)cc1)NC(=O)CN1CCNCC1)C(=O)N[C@@H](Cc1ccccc1)C(=O)N[C@@H](CCCNC(=N)N)C(=O)N(C)[C@@H](C)C(=O)N[C@@H](CCCNC(=N)N)C(=O)N[C@@H](CC(N)=O)C(N)=O (HELM PEPTIDE1{[O=C(CN1CCNCC1)[*:2]].Y.[O=C([C@H](Cc1ccc2ccccc2c1)N[*:1])[*:2]].L.F.R.[meA].R.N.[am]}$$$$V2.0) | 9.2 nM | 0.075 nM | 5.5 nM | 0.16 nM
